Compound activity deposited in PubChem BioAssay by several laboratories.
TMEM16A inh – TMEM16A chloride channel inhibitors, primary screen, cell-based, HTS; Anoctamin-1 (Mus musculus), Q8BHY3; HEK293 TMEM16A/YFP iodide influx fluorescence, ionomycin; normalized B-score (activity score, 25-100; higher = stronger inhibition) at 10 µM; 1.2% of 310,000 active; AID 588511, 2011;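 active = ratio plate-corrected score three or more library SD toward inhibition, starting fluorescence score within five deviations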;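 also: score derived from kinetic fluorescence span divided by baseline fluorescence per well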
Target sequence (Q8BHY3 whole entry, looked up): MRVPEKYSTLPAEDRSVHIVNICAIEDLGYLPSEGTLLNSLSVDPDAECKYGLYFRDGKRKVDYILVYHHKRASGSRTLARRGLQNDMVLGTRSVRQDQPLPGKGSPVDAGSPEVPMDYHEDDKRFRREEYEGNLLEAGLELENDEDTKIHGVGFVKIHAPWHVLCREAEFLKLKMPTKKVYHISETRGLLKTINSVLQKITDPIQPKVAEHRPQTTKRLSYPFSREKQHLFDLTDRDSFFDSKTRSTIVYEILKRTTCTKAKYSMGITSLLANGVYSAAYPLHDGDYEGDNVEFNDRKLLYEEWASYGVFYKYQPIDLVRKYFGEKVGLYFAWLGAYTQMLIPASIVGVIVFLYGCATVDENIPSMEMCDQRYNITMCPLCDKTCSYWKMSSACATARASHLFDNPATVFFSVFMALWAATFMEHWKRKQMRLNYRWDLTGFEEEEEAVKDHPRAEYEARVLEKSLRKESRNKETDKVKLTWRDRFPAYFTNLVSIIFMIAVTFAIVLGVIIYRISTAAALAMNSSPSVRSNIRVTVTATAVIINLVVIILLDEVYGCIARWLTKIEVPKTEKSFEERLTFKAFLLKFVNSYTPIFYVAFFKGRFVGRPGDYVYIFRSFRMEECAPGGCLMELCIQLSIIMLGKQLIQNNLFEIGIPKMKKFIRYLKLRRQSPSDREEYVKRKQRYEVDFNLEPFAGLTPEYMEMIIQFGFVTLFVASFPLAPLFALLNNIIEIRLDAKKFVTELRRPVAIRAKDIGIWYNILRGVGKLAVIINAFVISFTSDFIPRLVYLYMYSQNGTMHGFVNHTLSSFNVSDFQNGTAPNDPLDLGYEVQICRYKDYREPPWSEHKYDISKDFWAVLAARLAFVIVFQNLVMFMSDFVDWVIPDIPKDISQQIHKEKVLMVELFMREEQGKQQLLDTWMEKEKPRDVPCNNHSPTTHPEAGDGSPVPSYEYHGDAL
CSC inhib – cancer stem cell viability inhibitors, primary screen, luminescence | cancer stem cell-like cells viability | inhibition, % at 7.5 µM | 1.1% of 300,000 active; in the data active = inhibition above about 75%; tested in HMLE shEcad cells
ANO1 activ – TMEM16A chloride channel activators or potentiators, primary screen, cell-based, HTS | Anoctamin-1 (Mus musculus), Q8BHY3 | HEK293 TMEM16A/YFP-H148Q/I152L, iodide quench fluorescence; hits give low values | B-score at 10 µM | 0.3% of 340,000 active | AID 623877, 2012;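 active = fluorescence-ratio B-score plate-corrected deviation score at least 3 library SD below zero, with starting fluorescence score within 5 deviations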;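 also: channel opened by trigger with iodide after compound preincubation; score built on the fluorescence ratio of max minus min over baseline; more negative score means more quench and so TMEM16A activation or potentiation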
MC4R antagonist – MC4R antagonists of cAMP signaling, primary screen, cell-based, TR-FRET, antagonist arm of biased-ligand search. inhibition, % at 6.5 µM. Melanocortin receptor 4 (Homo sapiens), P32245. MC4R-expressing cells, MTII-stimulated cAMP, LANCE TR-FRET. 0.48% of 360,000 active;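 active = inhibition above its plate's cutoff, the mean of tested wells on that plate plus 3 SD, cut at about 29% in these data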;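 also: 0% = Melanotan II alone and 100% = Melanotan II plus saturating MCL0020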
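System: U2OS-MC4R stable cell line; Technique: Eu-cAMP/anti-cAMP TR-FRET, emission 671 nm; Repeats: single well per compound; Also added: Melanotan II; Dosing: one concentration, 6.5 µM nominal; Schedule: 30-min compound, 1-h challenge, 1-h detection, room temperature.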
MC4R ag barr – MC4R agonists recruiting beta-arrestin, primary screen, cell-based, luminescence, agonist arm of biased-ligand search. Melanocortin receptor 4 (Homo sapiens), P32245. U2OS MC4R beta-arrestin complementation; percent of melanotan II response, DMSO zero. activation, % at 8.9 µM. 0.98% of 360,000 active;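 active = activation above a per-plate cutoff, the mean activation of sample wells on that plate plus 3 SD, cut at about 8% in these data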
Beta apoptosis – inhibitors of cytokine-induced beta cell apoptosis, primary screen, luminescence | INS-1E cytokine-induced death, ATP luminescence, 48 h; percent of positive-control rescue, neutral wells zero | protection from apoptosis, % (concentration not given with the values) | 0.8% of 300,000 active;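 active = Every replicate reaches about 75%, or at least half do and their mean reaches it too, limit read from the data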;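 also: 0% = cytokine-treated negative control wells and 100% = positive control rescue; higher means more ATP so stronger rescue from cytokine killing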
MC4R barr ag – MC4R beta-arrestin agonists, retest, confirmation, cell-based, luminescence, U2OS; U2OS MC4R beta-arrestin recruitment; scaled DMSO 0%, Melanotan II 100%; 31% of 2,400 active; activation, % at 8.9 µM; shares compounds with MC4R ag barr; AID 602192, 2012;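 active = mean activation across replicates above the hit cutoff set in the earlier primary screen, cut at about 8% in these data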
MOR-DOR barr ag – agonists of MOR-DOR heterodimerization, counter-screen for MC4R biased agonist project, cell-based, luminescence. shares compounds with MC4R ag barr. U2OS PathHunter beta-arrestin, beta-gal luminescence; percent of deltorphin B response, DMSO zero. activation, % at 9.2 µM. 5.8% of 2,400 active. AID 602194, 2012;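 active = mean activation across replicates exceeds the hit threshold derived in the earlier primary screen, cut at about 18% in these data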;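 also: 100% = deltorphin B at 0.9 µM final and 0% = DMSO alone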
* = called active by the depositor. Shown are actives, neighbours in structure and some others; about 3.8% of the full set was active somewhere.

Results for CN(C)C(CNC(=O)c1cc(S(=O)(=O)N(C)c2ccc(F)cc2)ccc1Cl)c1cccs1 (centres undefined) ?
ANO1 activ: inactive; MC4R antagonist: 3; MC4R ag barr: -1

Results for O=C(Nc1ccc(OC(F)(F)C(F)F)c(NC(=O)c2ccc(F)cc2)c1)c1ccc(F)cc1 ?
TMEM16A inh: inactive; CSC inhib: 4; ANO1 activ: inactive; MC4R antagonist: 6; MC4R ag barr: 12*; Beta apoptosis: 6; MC4R barr ag: 1; MOR-DOR barr ag: 4

What do the screens show for `COc1ccc(C(C(=O)NC(C)(C)C)N(Cc2cccnc2)C(=O)CCC(=O)Nc2cc(C)on2)cc1` (centres undefined)?
TMEM16A inh: inactive; ANO1 activ: inactive; MC4R antagonist: 13; MC4R ag barr: 0; Beta apoptosis: -2

What do the screens show for `O=C(Nc1ccccc1F)c1oc2ccccc2c1NC(=O)C1CC1`?
TMEM16A inh: inactive; CSC inhib: -16; ANO1 activ: inactive; MC4R antagonist: 2; MC4R ag barr: 9.6*; Beta apoptosis: 8; MC4R barr ag: 4; MOR-DOR barr ag: 5

What do the screens show for `CCC(=O)NC(=S)Nc1ccc(NC(=O)COc2ccc(Cl)c(C)c2)cc1`?
TMEM16A inh: inactive; CSC inhib: 18; ANO1 activ: inactive; MC4R antagonist: 12; MC4R ag barr: 19*; Beta apoptosis: 7; MC4R barr ag: 3; MOR-DOR barr ag: 5

What do the screens show for `O=S(=O)(c1cc(F)ccc1F)N1CCN(c2ccccn2)CC1`?
TMEM16A inh: inactive; CSC inhib: -11; ANO1 activ: inactive; MC4R antagonist: -6; MC4R ag barr: 0; Beta apoptosis: 2

How did COc1ccc(-c2nnn(CC(=O)N(Cc3ccc(F)cc3)C(C(=O)NC3CCCC3)c3ccc(F)cc3)n2)cc1 (centres undefined) do in these assays?
TMEM16A inh: inactive; CSC inhib: -5; ANO1 activ: inactive; MC4R antagonist: 0; MC4R ag barr: 9.7*; Beta apoptosis: 15; MC4R barr ag: 0; MOR-DOR barr ag: 3

What do the screens show for `CCOC(=O)c1c(NC(=O)CN2CCCc3ccccc32)sc(C(C)=O)c1C`?
TMEM16A inh: inactive; CSC inhib: 9; ANO1 activ: inactive; MC4R antagonist: 4; MC4R ag barr: 23*; Beta apoptosis: 8; MC4R barr ag: 2; MOR-DOR barr ag: 2

Results for Cn1nc(C(=O)NNC(=O)c2cccc(Cl)c2)ccc1=O ?
CSC inhib: -15; ANO1 activ: inactive; MC4R antagonist: 13; MC4R ag barr: -4; Beta apoptosis: -6

Results for O=C(CN1CCC(C(O)(c2ccccc2)c2ccccc2)CC1)Nc1ccccc1 ?
TMEM16A inh: inactive; CSC inhib: 15; ANO1 activ: inactive; MC4R antagonist: 4; MC4R ag barr: 0; Beta apoptosis: 5

How did O=C(COC(=O)CNC(=O)c1cccc([N+](=O)[O-])c1)Nc1ccccc1OC(F)F do in these assays?
TMEM16A inh: inactive; CSC inhib: -1; ANO1 activ: inactive; MC4R antagonist: 13; MC4R ag barr: 2; Beta apoptosis: -10

What do the screens show for `CC(=O)c1ccc(N2C(=O)CC(N3CCN(S(=O)(=O)c4cc(C)ccc4C)CC3)C2=O)cc1` (centres undefined)?
CSC inhib: 8; ANO1 activ: inactive; MC4R antagonist: -3; MC4R ag barr: 1; Beta apoptosis: -5

Results for O=c1c2ccccc2nc(SCc2nc3ccccc3s2)n1Cc1ccco1 ?
TMEM16A inh: inactive; CSC inhib: 8; ANO1 activ: inactive; MC4R antagonist: 21; MC4R ag barr: 11*; Beta apoptosis: 1; MC4R barr ag: -2; MOR-DOR barr ag: 5

How did COc1ccc(-c2nc3ccccn3c2NCc2ccc3c(c2)OCO3)cc1 do in these assays?
TMEM16A inh: inactive; CSC inhib: 27; ANO1 activ: inactive; MC4R antagonist: 8; MC4R ag barr: 0; Beta apoptosis: 7

Results for O=C(COc1ccc(C(=S)N2CCOCC2)cc1Cl)Nc1ccccc1Cl ?
TMEM16A inh: inactive; CSC inhib: -2; ANO1 activ: inactive; MC4R antagonist: 12; MC4R ag barr: 22*; Beta apoptosis: -7; MC4R barr ag: -1; MOR-DOR barr ag: 4

What do the screens show for `O=C(/C=C/c1ccc(Cl)c([N+](=O)[O-])c1)Nc1ccc(N2CCCC2)c(Cl)c1`?
TMEM16A inh: inactive; CSC inhib: 2; ANO1 activ: inactive; MC4R antagonist: 21; MC4R ag barr: 11*; Beta apoptosis: 1; MC4R barr ag: 7; MOR-DOR barr ag: 4

What do the screens show for `C#C[C@]1(OC(C)=O)CCC2C3CCC4=CC(=O)CC[C@@H]4C3CC[C@@]21C` (some centres undefined)?
TMEM16A inh: inactive; CSC inhib: -10; ANO1 activ: inactive; MC4R antagonist: -6; MC4R ag barr: 2; Beta apoptosis: 7

What do the screens show for `CC(=O)Nc1ccc(C(=O)OCC(=O)NC2CCCCCC2)cc1`?
MC4R antagonist: 1; MC4R ag barr: 0

What do the screens show for `C[C@H](CO)N1C[C@H](C)[C@H](CN(C)Cc2ccccc2)Oc2ncc(Br)cc2C1=O`?
MC4R antagonist: 1; MC4R ag barr: 0

What do the screens show for `CCCn1c(SCC(=O)N2N=C3/C(=C/c4ccc(OC)cc4)CCCC3C2c2ccc(OC)cc2)n[nH]c1=O` (centres undefined)?
TMEM16A inh: inactive; CSC inhib: 1; ANO1 activ: inactive; MC4R antagonist: 6; MC4R ag barr: 13*; Beta apoptosis: -19; MC4R barr ag: 14*; MOR-DOR barr ag: 9

What do the screens show for `Cc1cc(NC(=O)CCSc2nc(-c3ccco3)cc(C(F)(F)F)n2)no1`?
TMEM16A inh: inactive; CSC inhib: 15; ANO1 activ: inactive; MC4R antagonist: 8; MC4R ag barr: 9.9*; Beta apoptosis: -10; MC4R barr ag: 3; MOR-DOR barr ag: 6

Results for Cc1ccc(NC(=O)CCNC(=O)c2ccc(Br)cc2)nc1 ?
TMEM16A inh: inactive; CSC inhib: -1; ANO1 activ: inactive; MC4R antagonist: 1; MC4R ag barr: -2; Beta apoptosis: 0
